Test results reported in ChEMBL document CHEMBL1152418, “Synthesis, antiviral activity and molecular modeling of oxoquinoline derivatives” (Bioorg Med Chem, 2009).

Tested on: Human immunodeficiency virus 1
Test: Inhibition of HIV1 viral replication infected in human PBMC cells assessed as viral p24Ag concentration after 7 days postinfection by ELISA relative to untreated control
Type: functional
Settings: not given
In short: (§1)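 HIV-1 Ba-L (R5-tropic, subtype B) grown in PHA-activated donor PBMCs. PBMCs stimulated 2–3 days with 5 μg/mL PHA, then kept with 5 U/mL IL-2. Cells plated at 2 × 10⁵/well in triplicate with a range of compound concentrations. After 7 days at 37 °C, 5% CO₂, supernatant p24 measured by capture ELISA. EC₅₀ derived against untreated infected cells.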

| SMILES | inhibition (INH) |
| --- | --- |
| CCOC(=O)c1cn(COCCO)c2ccc(F)cc2c1=O | 30% |
| CCOC(=O)c1c[nH]c2ccc(Cl)cc2c1=O | 58% |
| Cc1cn([C@H]2C[C@H](N=[N+]=[N-])[C@@H](CO)O2)c(=O)[nH]c1=O [ZIDOVUDINE] | 94% |
| O=C(O)c1cn(Cc2ccccc2)c2ccc(Cl)cc2c1=O | 29% |
| CCOC(=O)c1cn(COCCO)c2ccc(Cl)cc2c1=O | 45% |
| CCOC(=O)c1cn(Cc2ccccc2)c2ccc(Cl)cc2c1=O | 24% |
| O=C(O)c1cn([C@@H]2O[C@H](CO)[C@@H](O)[C@H]2O)c2ccc(Cl)cc2c1=O | 99% |
| O=C(NCc1ccccc1)c1c[nH]c2ccc(Cl)cc2c1=O | 47% |
| O=C(NCc1ccccc1)c1cn(COCCO)c2ccc(F)cc2c1=O | 90% |
| NNC(=O)c1cn(COCCO)c2ccc(F)cc2c1=O | 96% |
| NNC(=O)c1c[nH]c2ccc(Cl)cc2c1=O | 29% |
| O=C(NCc1ccccc1)c1cn(COCCO)c2ccc(Cl)cc2c1=O | 98% |
| NNC(=O)c1cn(COCCO)c2ccc(Cl)cc2c1=O | 99% |

Tested on: Human immunodeficiency virus 1
Test: Inhibition of HIV1 viral replication infected in human PBMC cells assessed as viral p24Ag concentration after 7 days postinfection by ELISA
Type: functional, organism-based
Settings: Human immunodeficiency virus 1, PBMC, 168 h
In short: as §1

| SMILES | EC50 |
| --- | --- |
| CCOC(=O)c1cn(COCCO)c2ccc(F)cc2c1=O | 83.3 µM |
| CCOC(=O)c1c[nH]c2ccc(Cl)cc2c1=O | 43 µM |
| Cc1cn([C@H]2C[C@H](N=[N+]=[N-])[C@@H](CO)O2)c(=O)[nH]c1=O [ZIDOVUDINE] | 0.05 µM |
| O=C(O)c1cn(Cc2ccccc2)c2ccc(Cl)cc2c1=O | 86 µM |
| CCOC(=O)c1cn(COCCO)c2ccc(Cl)cc2c1=O | 50 µM |
| CCOC(=O)c1cn(Cc2ccccc2)c2ccc(Cl)cc2c1=O | 104 µM |
| O=C(O)c1cn([C@@H]2O[C@H](CO)[C@@H](O)[C@H]2O)c2ccc(Cl)cc2c1=O | 1.5 µM |
| O=C(NCc1ccccc1)c1c[nH]c2ccc(Cl)cc2c1=O | 53 µM |
| O=C(NCc1ccccc1)c1cn(COCCO)c2ccc(F)cc2c1=O | 2.8 µM |
| NNC(=O)c1cn(COCCO)c2ccc(F)cc2c1=O | 3.3 µM |
| NNC(=O)c1c[nH]c2ccc(Cl)cc2c1=O | 86 µM |
| O=C(NCc1ccccc1)c1cn(COCCO)c2ccc(Cl)cc2c1=O | 4.5 µM |
| NNC(=O)c1cn(COCCO)c2ccc(Cl)cc2c1=O | 2.5 µM |

Tested on: not listed separately
Test: Cytotoxicity against human PBMC by XTT assay
Type: cell-based
Settings: PBMC (peripheral blood mononuclear cells)
In short: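 PBMCs held in RPMI 1640 with 10% heat-inactivated FBS, penicillin, streptomycin, 2 mM glutamine and 10 mM HEPES. Activated with 5 µg/mL PHA for 2–3 days, then kept with 5 U/mL IL-2. Cells exposed to a range of concentrations. Viability read by XTT, OD 450 nm 2 h after addition. CC50 is the concentration giving 50% viability loss versus untreated controls.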

| SMILES | CC50 |
| --- | --- |
| CCOC(=O)c1cn(COCCO)c2ccc(F)cc2c1=O | 1500 µM |
| CCOC(=O)c1c[nH]c2ccc(Cl)cc2c1=O | 1660 µM |
| Cc1cn([C@H]2C[C@H](N=[N+]=[N-])[C@@H](CO)O2)c(=O)[nH]c1=O [ZIDOVUDINE] | 126 µM |
| O=C(O)c1cn(Cc2ccccc2)c2ccc(Cl)cc2c1=O | 1890 µM |
| CCOC(=O)c1cn(COCCO)c2ccc(Cl)cc2c1=O | 1800 µM |
| CCOC(=O)c1cn(Cc2ccccc2)c2ccc(Cl)cc2c1=O | 1840 µM |
| O=C(O)c1cn([C@@H]2O[C@H](CO)[C@@H](O)[C@H]2O)c2ccc(Cl)cc2c1=O | 1700 µM |
| O=C(NCc1ccccc1)c1c[nH]c2ccc(Cl)cc2c1=O | 1400 µM |
| O=C(NCc1ccccc1)c1cn(COCCO)c2ccc(F)cc2c1=O | 2800 µM |
| NNC(=O)c1cn(COCCO)c2ccc(F)cc2c1=O | 909 µM |
| NNC(=O)c1c[nH]c2ccc(Cl)cc2c1=O | 1230 µM |
| O=C(NCc1ccccc1)c1cn(COCCO)c2ccc(Cl)cc2c1=O | 3200 µM |
| NNC(=O)c1cn(COCCO)c2ccc(Cl)cc2c1=O | 2400 µM |

Tested on: not listed separately
Test: Selectivity index, ratio of CC50 for human PBMC cells to EC50 for HIV1
Type: toxicity, cell-based
Settings: read-out: Ratio CC50/EC50
In short: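 Ratio of PBMC CC50 to anti-HIV-1 EC50. Both were measured in PHA-activated, IL-2-maintained PBMCs. For EC50, cells were infected with Ba-L isolate (R5-tropic, subtype B), plated at 2 × 10⁵ cells/well in triplicate and treated with various concentrations for 7 days at 37 °C, 5% CO2. Supernatant p24 was measured by capture ELISA against untreated infected cells. CC50 came from XTT viability.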

| SMILES | selectivity ratio |
| --- | --- |
| CCOC(=O)c1cn(COCCO)c2ccc(F)cc2c1=O | 18 |
| CCOC(=O)c1c[nH]c2ccc(Cl)cc2c1=O | 39 |
| Cc1cn([C@H]2C[C@H](N=[N+]=[N-])[C@@H](CO)O2)c(=O)[nH]c1=O [ZIDOVUDINE] | 2520 |
| O=C(O)c1cn(Cc2ccccc2)c2ccc(Cl)cc2c1=O | 22 |
| CCOC(=O)c1cn(COCCO)c2ccc(Cl)cc2c1=O | 36 |
| CCOC(=O)c1cn(Cc2ccccc2)c2ccc(Cl)cc2c1=O | 18 |
| O=C(O)c1cn([C@@H]2O[C@H](CO)[C@@H](O)[C@H]2O)c2ccc(Cl)cc2c1=O | 1130 |
| O=C(NCc1ccccc1)c1c[nH]c2ccc(Cl)cc2c1=O | 26 |
| O=C(NCc1ccccc1)c1cn(COCCO)c2ccc(F)cc2c1=O | 1000 |
| NNC(=O)c1cn(COCCO)c2ccc(F)cc2c1=O | 275 |
| NNC(=O)c1c[nH]c2ccc(Cl)cc2c1=O | 14 |
| O=C(NCc1ccccc1)c1cn(COCCO)c2ccc(Cl)cc2c1=O | 711 |
| NNC(=O)c1cn(COCCO)c2ccc(Cl)cc2c1=O | 960 |
